Laboratory results taken from ChEMBL document CHEMBL3244222, “Synthesis of angiotensin II antagonists containing sarcosine in position 7” (J Med Chem, 1979).
Square brackets hold non-standard residues; d marks the D form. Peptide text beside a SMILES is read from it. Sar = CNCC(=O)O

Key:
[1] = target: Angiotensin II receptor (Rattus norvegicus) (UniProt P29089+P25095+P35351); assay: Intrinsic myotropic activity at angiotensin 2 receptor in Sprague-Dawley rat uterus relative to [Ile5]angiotensin 2
Outline: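 Isolated uterus from diethylstilbestrol-primed female Sprague-Dawley rats (150-250 g), challenged every 12 min. Activity expressed relative to [Ile5]angiotensin II (MRC Research Standard A, 70/302). Mean ± SEM, with the number of experiments given.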

Rattus norvegicus = assay: Pressor activity in anesthetized vagotomized-ganglionic blocked rat model administered as bolus injection relative to [Ile5]angiotensin 2; type: functional
Outline: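 Anesthetized, vagotomized rats. Ganglion block with mecamylamine hydrochloride, 0.3 mg/100 g subcutaneous in 10% polyvinylpyrrolidone. Analogues given as bolus injections in a 2+2 assay against angiotensin II standard (MRC Research Standard A, 70/302). Mean ± SEM, with the number of experiments given.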

Angiotensin II receptor = target: T1, Angiotensin II receptor (Rattus norvegicus, UniProt P29089+P25095+P35351); assay: Antagonist activity at angiotensin 2 receptor in Sprague-Dawley rat uterus assessed as reduction of angiotensin 2-induced response pretreated for 2 mins followed by angiotensin 2 challenge for every 12 mins
T1 sequence (P29089 whole entry): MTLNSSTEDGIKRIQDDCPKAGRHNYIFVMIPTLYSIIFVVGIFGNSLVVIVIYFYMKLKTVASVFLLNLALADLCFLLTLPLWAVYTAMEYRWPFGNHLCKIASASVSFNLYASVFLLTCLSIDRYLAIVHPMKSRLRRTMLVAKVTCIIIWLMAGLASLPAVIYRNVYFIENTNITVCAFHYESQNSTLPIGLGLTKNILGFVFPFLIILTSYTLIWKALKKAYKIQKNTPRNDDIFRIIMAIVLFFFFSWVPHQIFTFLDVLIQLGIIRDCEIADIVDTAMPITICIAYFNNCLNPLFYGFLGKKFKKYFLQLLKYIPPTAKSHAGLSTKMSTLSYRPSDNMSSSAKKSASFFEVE
T1 sequence (P25095 whole entry): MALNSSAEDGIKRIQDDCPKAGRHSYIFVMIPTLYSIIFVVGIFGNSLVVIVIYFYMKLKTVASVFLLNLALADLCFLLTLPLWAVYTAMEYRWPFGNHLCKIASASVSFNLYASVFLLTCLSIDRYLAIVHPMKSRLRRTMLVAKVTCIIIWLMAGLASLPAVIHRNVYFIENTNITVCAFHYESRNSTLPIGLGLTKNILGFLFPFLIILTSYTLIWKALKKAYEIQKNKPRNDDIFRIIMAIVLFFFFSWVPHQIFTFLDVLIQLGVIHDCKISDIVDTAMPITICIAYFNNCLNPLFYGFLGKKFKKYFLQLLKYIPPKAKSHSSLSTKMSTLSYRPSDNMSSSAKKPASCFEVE
T1 sequence (P35351 whole entry): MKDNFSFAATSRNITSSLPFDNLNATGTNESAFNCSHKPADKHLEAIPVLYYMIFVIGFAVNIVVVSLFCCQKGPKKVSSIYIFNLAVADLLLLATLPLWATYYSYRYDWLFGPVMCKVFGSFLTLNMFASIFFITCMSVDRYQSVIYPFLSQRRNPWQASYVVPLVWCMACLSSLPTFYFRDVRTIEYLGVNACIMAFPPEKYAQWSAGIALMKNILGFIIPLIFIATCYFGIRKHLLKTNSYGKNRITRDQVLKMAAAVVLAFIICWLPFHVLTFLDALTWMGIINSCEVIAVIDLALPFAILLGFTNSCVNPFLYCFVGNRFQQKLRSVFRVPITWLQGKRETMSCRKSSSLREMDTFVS

Compound	Intrinsic activity [1] [%]	Activity (Rattus norvegicus) [%]	pA2 (Angiotensin II receptor)
CC[C@H](C)[C@H](NC(=O)[C@@H]1CCCN1C(=O)[C@H](Cc1c[nH]cn1)NC(=O)[C@@H](NC(=O)[C@H](Cc1ccc(O)cc1)NC(=O)[C@@H](NC(=O)[C@H](CCCN=C(N)N)NC(=O)CNC)C(C)C)[C@@H](C)CC)C(=O)O	< 0.1	1.1	–
CC[C@H](C)[C@H](NC(=O)[C@H](Cc1ccc(O)cc1)NC(=O)[C@@H](NC(=O)[C@H](CCCNC(=N)N)NC(=O)CNC)C(C)C)C(=O)N[C@@H](Cc1cnc[nH]1)C(=O)N(C)CC(=O)N[C@@H](CC(C)C)C(=O)O (H-[Sar]RVYIH[Sar]L-OH)	< 0.1	0.21	7.4
CC[C@H](C)[C@H](NC(=O)[C@H](Cc1ccc(O)cc1)NC(=O)[C@@H](NC(=O)[C@H](CCCNC(=N)N)NC(=O)CNC)C(C)C)C(=O)N[C@@H](Cc1cnc[nH]1)C(=O)N(C)CC(=O)N[C@@H](CCSC)C(=O)O (H-[Sar]RVYIH[Sar]M-OH)	< 0.1	0.82	7.7
CC[C@H](C)[C@H](NC(=O)[C@H](Cc1ccc(O)cc1)NC(=O)[C@@H](NC(=O)[C@H](CCCNC(=N)N)NC(=O)CNC)C(C)C)C(=O)N[C@@H](Cc1cnc[nH]1)C(=O)N(C)CC(=O)N[C@H](C(=O)O)[C@@H](C)OC (H-[Sar]RVYIH[Sar]T(Me)-OH)	< 0.1	0.13	7.4
CCC(C)C(NC(=O)CN(C)C(=O)[C@H](Cc1cnc[nH]1)NC(=O)[C@@H](NC(=O)[C@H](Cc1ccc(O)cc1)NC(=O)[C@@H](NC(=O)[C@H](CCCNC(=N)N)NC(=O)CNC)C(C)C)[C@@H](C)CC)C(=O)O (mixture of isomers)	0.7	12.5	8.4
CC[C@H](C)[C@H](NC(=O)CN(C)C(=O)[C@H](Cc1cnc[nH]1)NC(=O)[C@@H](NC(=O)[C@H](Cc1ccc(O)cc1)NC(=O)[C@@H](NC(=O)[C@H](CCCNC(=N)N)NC(=O)CNC)C(C)C)[C@@H](C)CC)C(=O)O	< 0.1	0.7	8.1
CC[C@H](C)[C@H](NC(=O)[C@H](Cc1ccc(O)cc1)NC(=O)[C@@H](NC(=O)[C@H](CCCNC(=N)N)NC(=O)CNC)C(C)C)C(=O)N[C@@H](Cc1cnc[nH]1)C(=O)N(C)CC(=O)N[C@@H](C)C(=O)O (H-[Sar]RVYIH[Sar]A-OH)	< 0.1	0.06	7
CC[C@H](C)[C@H](NC(=O)[C@H](Cc1ccc(O)cc1)NC(=O)[C@@H](NC(=O)[C@H](CCCNC(=N)N)NC(=O)CNC)C(C)C)C(=O)N[C@@H](Cc1cnc[nH]1)C(=O)N(C)CC(=O)N[C@@H](Cc1ccccc1)C(=O)O (H-[Sar]RVYIH[Sar]F-OH)	22	17	–
